Legend:
[1] = molecular target: T1, Serine/threonine-protein kinase DCLK2 (Homo sapiens) (UniProt Q8N568); experiment: Inhibition of DCAMKL2 at 1 uM
T1 sequence (whole entry): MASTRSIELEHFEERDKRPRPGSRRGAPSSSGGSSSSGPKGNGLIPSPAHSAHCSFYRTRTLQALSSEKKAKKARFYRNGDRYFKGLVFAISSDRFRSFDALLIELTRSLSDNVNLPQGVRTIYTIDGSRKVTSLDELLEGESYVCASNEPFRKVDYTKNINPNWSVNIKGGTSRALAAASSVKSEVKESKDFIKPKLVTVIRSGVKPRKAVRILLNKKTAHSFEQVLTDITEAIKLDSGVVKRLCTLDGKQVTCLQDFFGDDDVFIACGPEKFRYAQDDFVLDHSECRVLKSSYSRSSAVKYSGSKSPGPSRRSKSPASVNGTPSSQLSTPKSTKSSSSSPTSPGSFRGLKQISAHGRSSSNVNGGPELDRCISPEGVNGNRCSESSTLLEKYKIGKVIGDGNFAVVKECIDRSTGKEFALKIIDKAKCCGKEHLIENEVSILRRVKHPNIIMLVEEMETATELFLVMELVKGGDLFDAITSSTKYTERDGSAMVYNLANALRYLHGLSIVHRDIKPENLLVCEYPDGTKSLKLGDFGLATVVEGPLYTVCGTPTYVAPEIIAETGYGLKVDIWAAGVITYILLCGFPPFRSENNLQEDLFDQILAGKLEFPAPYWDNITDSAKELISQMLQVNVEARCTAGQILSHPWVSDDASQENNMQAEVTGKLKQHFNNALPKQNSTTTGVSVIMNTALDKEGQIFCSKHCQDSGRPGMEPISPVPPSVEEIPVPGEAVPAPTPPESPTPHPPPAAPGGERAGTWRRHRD

[2] = system: Phosphatidylinositol 4,5-bisphosphate 3-kinase catalytic subunit alpha isoform (Homo sapiens), P42336 [Q546K]; experiment: Inhibition of PIK3CA Q546K mutant at 1 uM
[3] = molecular target: T2, NUAK family SNF1-like kinase 1 (Homo sapiens) (UniProt O60285); experiment: Inhibition of ARK5 at 1 uM
T2 sequence (whole entry): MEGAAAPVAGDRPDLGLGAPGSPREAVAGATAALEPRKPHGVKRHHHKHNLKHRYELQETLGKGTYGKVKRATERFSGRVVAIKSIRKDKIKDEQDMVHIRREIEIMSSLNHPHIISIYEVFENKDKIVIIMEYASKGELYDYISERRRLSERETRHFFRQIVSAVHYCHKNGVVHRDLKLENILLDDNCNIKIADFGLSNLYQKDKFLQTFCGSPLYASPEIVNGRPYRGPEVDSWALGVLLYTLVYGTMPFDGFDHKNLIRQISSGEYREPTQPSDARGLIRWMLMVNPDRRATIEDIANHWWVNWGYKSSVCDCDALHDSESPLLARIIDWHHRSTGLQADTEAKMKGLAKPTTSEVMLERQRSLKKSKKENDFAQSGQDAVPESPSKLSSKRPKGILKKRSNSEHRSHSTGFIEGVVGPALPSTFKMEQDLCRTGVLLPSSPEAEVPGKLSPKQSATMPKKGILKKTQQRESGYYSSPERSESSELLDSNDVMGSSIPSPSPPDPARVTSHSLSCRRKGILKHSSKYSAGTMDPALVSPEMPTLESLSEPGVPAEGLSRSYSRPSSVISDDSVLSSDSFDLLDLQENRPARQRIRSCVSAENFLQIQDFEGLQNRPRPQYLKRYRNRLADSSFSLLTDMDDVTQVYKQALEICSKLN

[4] = molecular target: Ribosomal protein S6 kinase alpha-4 (Homo sapiens) (UniProt O75676); experiment: Inhibition of RPS6KA4 C-terminal domain2 at 1 uM
[5] = molecular target: RAC-alpha serine/threonine-protein kinase (Homo sapiens) (UniProt P31749); experiment: Inhibition of AKT1 at 1 uM
Method in brief: (§1)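 Ambit KINOMEscan screen at a single concentration across a 250–400 kinase panel, recorded as percent inhibition. Selectivity was expressed as S(90), the fraction of kinases inhibited >90%.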

[6] = molecular target: T3, Phosphatidylinositol 5-phosphate 4-kinase type-2 beta (Homo sapiens) (UniProt P78356); experiment: Inhibition of PIP5K2B at 1 uM
T3 sequence (whole entry): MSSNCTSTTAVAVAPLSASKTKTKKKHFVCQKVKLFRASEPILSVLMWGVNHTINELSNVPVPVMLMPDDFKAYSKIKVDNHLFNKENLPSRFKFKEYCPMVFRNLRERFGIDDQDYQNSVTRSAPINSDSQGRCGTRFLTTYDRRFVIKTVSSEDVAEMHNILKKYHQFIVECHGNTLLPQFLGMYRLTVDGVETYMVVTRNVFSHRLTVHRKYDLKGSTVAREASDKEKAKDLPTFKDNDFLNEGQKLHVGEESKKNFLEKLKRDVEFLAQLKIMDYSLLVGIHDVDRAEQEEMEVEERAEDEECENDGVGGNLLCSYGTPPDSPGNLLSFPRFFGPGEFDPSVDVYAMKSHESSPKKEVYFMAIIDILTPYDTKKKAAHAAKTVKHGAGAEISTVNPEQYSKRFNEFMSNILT

[7] = molecular target: Serine/threonine-protein kinase 38-like (Homo sapiens) (UniProt Q9Y2H1); experiment: Inhibition of NDR2 at 1 uM
[8] = molecular target: Serine/threonine-protein kinase 10 (Homo sapiens) (UniProt O94804); experiment: Inhibition of LOK at 1 uM
Method in brief: (§2)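 Single-concentration screen on the Ambit KINOMEscan platform, run against a panel of 250–400 kinases. Per-kinase inhibition was also summarized as S(90), the fraction of kinases inhibited by more than 90%.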

[9] = system: Phosphatidylinositol 4,5-bisphosphate 3-kinase catalytic subunit alpha isoform (Homo sapiens), P42336 [H1047Y]; experiment: Inhibition of PIK3CA H1047Y mutant at 1 uM
[10] = molecular target: Calcium/calmodulin-dependent protein kinase kinase 2 (Homo sapiens) (UniProt Q96RR4); experiment: Inhibition of CAMKK2 at 1 uM; method in brief: as §1
[11] = molecular target: Serine/threonine-protein kinase Chk2 (Homo sapiens) (UniProt O96017); experiment: Inhibition of CHEK2 at 1 uM
[12] = molecular target: Misshapen-like kinase 1 (Homo sapiens) (UniProt Q8N4C8); experiment: Inhibition of MINK at 1 uM
[13] = molecular target: Macrophage-stimulating protein receptor (Homo sapiens) (UniProt Q04912); experiment: Inhibition of MST1R at 1 uM
[14] = molecular target: Cyclin-dependent kinase 19 (Homo sapiens) (UniProt Q9BWU1); experiment: Inhibition of CDK11 at 1 uM
[15] = molecular target: Dual specificity protein kinase CLK2 (Homo sapiens) (UniProt P49760); experiment: Inhibition of CLK2 at 1 uM; method in brief: as §1
[16] = molecular target: cAMP-dependent protein kinase catalytic subunit alpha (Homo sapiens) (UniProt P17612); experiment: Inhibition of PKAC-alpha at 1 uM
[17] = molecular target: 5'-AMP-activated protein kinase catalytic subunit alpha-2 (Homo sapiens) (UniProt P54646); experiment: Inhibition of AMPK-alpha2 at 1 uM; method in brief: as §1
[18] = molecular target: Mast/stem cell growth factor receptor Kit (Homo sapiens) (UniProt P10721); experiment: Inhibition of KIT at 1 uM; method in brief: as §2
Chain of Mast/stem cell growth factor receptor Kit (Homo sapiens) (P10721 whole entry): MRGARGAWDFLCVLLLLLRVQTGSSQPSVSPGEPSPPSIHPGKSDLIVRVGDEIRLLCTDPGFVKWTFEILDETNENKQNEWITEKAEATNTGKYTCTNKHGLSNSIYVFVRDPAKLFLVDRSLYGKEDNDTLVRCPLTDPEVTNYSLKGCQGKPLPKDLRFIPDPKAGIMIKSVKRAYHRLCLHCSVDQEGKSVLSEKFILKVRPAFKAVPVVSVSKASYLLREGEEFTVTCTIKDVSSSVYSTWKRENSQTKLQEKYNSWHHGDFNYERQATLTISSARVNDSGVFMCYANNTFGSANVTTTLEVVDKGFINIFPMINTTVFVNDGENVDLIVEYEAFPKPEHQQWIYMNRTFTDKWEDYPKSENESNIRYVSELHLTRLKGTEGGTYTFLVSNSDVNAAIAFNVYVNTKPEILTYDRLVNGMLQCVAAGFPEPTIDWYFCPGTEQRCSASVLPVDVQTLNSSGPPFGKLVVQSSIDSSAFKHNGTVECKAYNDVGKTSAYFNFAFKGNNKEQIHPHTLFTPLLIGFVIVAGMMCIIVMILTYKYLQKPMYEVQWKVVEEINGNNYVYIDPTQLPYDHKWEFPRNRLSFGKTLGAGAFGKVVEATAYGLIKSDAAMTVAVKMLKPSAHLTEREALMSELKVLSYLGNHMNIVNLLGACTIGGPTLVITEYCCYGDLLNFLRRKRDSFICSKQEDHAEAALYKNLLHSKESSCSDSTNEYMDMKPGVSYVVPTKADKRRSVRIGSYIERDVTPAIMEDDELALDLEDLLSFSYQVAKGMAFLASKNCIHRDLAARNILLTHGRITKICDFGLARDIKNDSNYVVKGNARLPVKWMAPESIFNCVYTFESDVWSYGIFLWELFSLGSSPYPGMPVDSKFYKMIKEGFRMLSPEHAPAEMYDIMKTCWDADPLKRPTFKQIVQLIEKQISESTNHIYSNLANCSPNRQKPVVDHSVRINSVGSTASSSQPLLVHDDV

Chain of Misshapen-like kinase 1 (Homo sapiens) (Q8N4C8 whole entry, looked up): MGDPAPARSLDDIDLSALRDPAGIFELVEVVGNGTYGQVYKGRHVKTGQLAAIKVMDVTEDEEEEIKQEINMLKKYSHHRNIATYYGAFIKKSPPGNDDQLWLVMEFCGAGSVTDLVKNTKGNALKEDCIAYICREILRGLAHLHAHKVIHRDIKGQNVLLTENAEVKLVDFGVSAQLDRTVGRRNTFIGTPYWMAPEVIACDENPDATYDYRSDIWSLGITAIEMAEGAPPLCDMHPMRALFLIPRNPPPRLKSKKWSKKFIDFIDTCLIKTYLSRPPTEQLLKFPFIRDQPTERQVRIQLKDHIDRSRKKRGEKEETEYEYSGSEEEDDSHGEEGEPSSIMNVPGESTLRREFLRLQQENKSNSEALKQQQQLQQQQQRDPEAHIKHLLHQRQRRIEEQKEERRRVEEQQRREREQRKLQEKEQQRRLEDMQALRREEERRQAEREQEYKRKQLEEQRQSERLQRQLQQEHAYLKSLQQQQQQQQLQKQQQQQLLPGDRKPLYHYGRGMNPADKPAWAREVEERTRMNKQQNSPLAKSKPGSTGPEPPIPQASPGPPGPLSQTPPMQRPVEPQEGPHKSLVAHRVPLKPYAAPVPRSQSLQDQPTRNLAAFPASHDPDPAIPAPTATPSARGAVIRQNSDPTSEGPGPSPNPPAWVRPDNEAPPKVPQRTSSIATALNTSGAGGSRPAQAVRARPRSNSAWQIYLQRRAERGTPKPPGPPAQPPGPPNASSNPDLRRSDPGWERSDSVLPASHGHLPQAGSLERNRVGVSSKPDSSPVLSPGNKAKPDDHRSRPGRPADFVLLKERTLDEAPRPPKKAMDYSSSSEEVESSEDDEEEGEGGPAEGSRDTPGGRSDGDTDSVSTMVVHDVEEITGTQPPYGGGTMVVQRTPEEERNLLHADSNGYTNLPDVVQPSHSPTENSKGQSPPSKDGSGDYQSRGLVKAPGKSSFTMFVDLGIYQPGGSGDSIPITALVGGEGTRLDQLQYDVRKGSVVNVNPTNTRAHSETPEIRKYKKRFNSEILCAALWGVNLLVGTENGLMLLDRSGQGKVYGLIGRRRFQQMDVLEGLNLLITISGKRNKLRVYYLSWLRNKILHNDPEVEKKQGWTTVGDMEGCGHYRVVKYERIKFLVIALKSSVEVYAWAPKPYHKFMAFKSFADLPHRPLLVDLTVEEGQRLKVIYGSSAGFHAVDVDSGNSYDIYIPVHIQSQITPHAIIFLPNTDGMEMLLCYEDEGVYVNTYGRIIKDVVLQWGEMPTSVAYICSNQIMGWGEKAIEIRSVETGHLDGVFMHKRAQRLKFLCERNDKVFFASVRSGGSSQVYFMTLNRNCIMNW
Chain of Macrophage-stimulating protein receptor (Homo sapiens) (Q04912 25-304 limits assumed): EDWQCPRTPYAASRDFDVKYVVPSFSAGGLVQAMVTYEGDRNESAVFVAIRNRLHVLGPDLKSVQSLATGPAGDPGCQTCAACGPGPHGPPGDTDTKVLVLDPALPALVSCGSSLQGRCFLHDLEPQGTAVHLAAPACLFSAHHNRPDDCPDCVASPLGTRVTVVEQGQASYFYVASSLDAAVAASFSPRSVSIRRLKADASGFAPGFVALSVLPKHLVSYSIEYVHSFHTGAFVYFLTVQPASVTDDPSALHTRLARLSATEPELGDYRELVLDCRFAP
Chain of Macrophage-stimulating protein receptor (Homo sapiens) (Q04912 310-1400 limits assumed): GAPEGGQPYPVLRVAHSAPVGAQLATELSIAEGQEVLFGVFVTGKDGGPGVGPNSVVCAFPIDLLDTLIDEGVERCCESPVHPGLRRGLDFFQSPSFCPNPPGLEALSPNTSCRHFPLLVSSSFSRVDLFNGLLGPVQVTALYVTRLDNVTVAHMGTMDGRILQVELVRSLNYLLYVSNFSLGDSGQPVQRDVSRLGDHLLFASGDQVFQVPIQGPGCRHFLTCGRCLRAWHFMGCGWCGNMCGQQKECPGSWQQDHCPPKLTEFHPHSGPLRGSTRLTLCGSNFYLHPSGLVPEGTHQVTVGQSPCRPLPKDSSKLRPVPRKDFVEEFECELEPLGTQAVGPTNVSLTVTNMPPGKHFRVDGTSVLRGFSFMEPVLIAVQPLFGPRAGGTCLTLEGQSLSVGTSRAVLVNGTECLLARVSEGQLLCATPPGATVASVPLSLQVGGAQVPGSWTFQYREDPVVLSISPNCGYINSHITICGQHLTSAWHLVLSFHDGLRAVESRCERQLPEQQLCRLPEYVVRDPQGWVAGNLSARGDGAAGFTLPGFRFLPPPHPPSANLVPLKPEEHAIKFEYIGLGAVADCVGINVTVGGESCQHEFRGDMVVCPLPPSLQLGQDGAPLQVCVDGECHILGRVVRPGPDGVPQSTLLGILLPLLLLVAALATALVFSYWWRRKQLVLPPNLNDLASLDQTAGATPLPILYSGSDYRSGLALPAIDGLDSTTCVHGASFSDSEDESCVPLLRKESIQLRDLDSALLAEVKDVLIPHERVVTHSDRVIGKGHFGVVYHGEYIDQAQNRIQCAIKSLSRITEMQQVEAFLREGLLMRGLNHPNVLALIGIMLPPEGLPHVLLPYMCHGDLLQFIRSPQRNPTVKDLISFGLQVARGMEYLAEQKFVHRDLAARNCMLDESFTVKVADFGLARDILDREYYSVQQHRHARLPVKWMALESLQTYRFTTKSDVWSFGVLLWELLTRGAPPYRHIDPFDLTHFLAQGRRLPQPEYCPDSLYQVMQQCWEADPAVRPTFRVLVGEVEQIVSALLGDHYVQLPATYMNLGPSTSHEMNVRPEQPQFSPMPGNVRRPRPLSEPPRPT
Chain of Phosphatidylinositol 4,5-bisphosphate 3-kinase catalytic subunit alpha isoform (Homo sapiens), P42336 [Q546K] (P42336 whole entry Q546K, canonical isoform): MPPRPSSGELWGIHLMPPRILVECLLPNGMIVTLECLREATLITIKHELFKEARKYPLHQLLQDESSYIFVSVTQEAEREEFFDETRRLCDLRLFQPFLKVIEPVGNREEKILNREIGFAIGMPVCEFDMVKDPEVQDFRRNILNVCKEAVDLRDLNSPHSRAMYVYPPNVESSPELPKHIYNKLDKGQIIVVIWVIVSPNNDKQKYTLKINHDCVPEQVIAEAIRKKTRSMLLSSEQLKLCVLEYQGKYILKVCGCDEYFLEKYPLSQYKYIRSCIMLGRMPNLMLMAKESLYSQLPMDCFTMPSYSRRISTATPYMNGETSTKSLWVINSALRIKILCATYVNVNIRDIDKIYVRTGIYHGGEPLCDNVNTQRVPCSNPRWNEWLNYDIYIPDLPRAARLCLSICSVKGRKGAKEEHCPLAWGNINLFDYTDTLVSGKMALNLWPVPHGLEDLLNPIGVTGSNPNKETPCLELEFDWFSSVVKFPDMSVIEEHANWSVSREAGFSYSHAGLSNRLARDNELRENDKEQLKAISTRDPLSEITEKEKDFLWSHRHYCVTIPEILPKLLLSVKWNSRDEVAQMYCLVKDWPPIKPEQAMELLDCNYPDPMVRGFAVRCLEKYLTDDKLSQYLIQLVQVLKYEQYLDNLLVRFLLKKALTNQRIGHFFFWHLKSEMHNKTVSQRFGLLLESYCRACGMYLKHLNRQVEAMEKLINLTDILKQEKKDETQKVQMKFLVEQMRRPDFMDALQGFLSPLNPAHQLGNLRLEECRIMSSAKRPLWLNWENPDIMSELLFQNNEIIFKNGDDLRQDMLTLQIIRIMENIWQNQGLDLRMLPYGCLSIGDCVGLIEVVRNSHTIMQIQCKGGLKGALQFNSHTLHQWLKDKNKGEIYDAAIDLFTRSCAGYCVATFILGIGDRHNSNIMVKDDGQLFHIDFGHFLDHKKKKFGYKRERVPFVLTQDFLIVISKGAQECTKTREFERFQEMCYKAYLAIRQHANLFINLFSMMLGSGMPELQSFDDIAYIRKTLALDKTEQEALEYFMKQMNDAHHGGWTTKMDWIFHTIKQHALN
Chain of Phosphatidylinositol 4,5-bisphosphate 3-kinase catalytic subunit alpha isoform (Homo sapiens), P42336 [H1047Y] (P42336 whole entry H1047Y, canonical isoform): as the sequence (P42336 whole entry Q546K, canonical isoform) above, with K546Q, H1047Y counted along it

Row | SMILES | inhibition [1] [%] | inhibition [2] [%] | inhibition [3] [%] | inhibition [4] [%] | inhibition [5] [%] | inhibition [6] [%] | inhibition [7] [%] | inhibition [8] [%] | inhibition [9] [%] | inhibition [10] [%] | inhibition [11] [%] | inhibition [12] [%] | inhibition [13] [%] | inhibition [14] [%] | inhibition [15] [%] | inhibition [16] [%] | inhibition [17] [%] | inhibition [18] [%]
1 | CN1CCN(c2ccc(-c3cnc4c(c3)N(Cc3cc(F)ccc3F)CCN4)cn2)CC1 | < 50 | < 50 | 96 | < 50 | < 50 | < 50 | < 50 | < 50 | < 50 | < 50 | < 50 | < 50 | < 50 | < 50 | < 50 | < 50 | < 50 | 56.5
2 | CC(=O)N1CCN(c2cc(-c3cnc4c(c3)N(Cc3cc(Cl)ccc3C(F)(F)F)CCN4)ccn2)CC1 | < 50 | < 50 | 90 | < 50 | < 50 | < 50 | < 50 | < 50 | < 50 | < 50 | < 50 | < 50 | < 50 | < 50 | < 50 | < 50 | < 50 | 75
3 | CN1CCN(c2ccc(-c3cnc4c(c3)N(Cc3c(F)ccc(F)c3Cl)CCN4)cn2)CC1 | < 50 | < 50 | 92 | < 50 | < 50 | < 50 | < 50 | < 50 | < 50 | < 50 | < 50 | 96 | < 50 | < 50 | < 50 | – | < 50 | 73
4 | FC(F)(F)c1ccc(Cl)cc1CN1CCNc2ncc(-c3ccnc(N4CCNCC4)c3)cc21 | 96 | < 50 | 88 | < 50 | < 50 | < 50 | < 50 | 66 | < 50 | < 50 | < 50 | < 50 | < 50 | < 50 | < 50 | < 50 | < 50 | 96
5 | CN1CCN(c2ccc(-c3cnc4c(c3)N(Cc3cc(Cl)ccc3Cl)CCN4)cn2)CC1 | < 50 | < 50 | 94 | < 50 | < 50 | < 50 | < 50 | < 50 | < 50 | < 50 | < 50 | < 50 | < 50 | < 50 | < 50 | < 50 | < 50 | 87
6 | O=C(c1ccc(-c2cnc3c(c2)N(Cc2cc(Cl)ccc2C(F)(F)F)CCN3)cc1)N1CCC(N2CCCC2)CC1 | – | – | – | – | < 50 | < 50 | < 50 | < 50 | – | < 50 | – | – | – | – | < 50 | < 50 | < 50 | 89.5
7 | O=C(O)c1ccc(-c2cnc3c(c2)N(Cc2cc(Cl)ccc2C(F)(F)F)CCN3)cc1 | – | – | – | – | < 50 | < 50 | < 50 | < 50 | – | < 50 | – | – | – | – | < 50 | < 50 | < 50 | < 50
8 | CN1CCN(c2ccc(-c3cnc4c(c3)N(Cc3cc(Cl)ccc3C(F)(F)F)CCN4)cn2)CC1 | < 50 | < 50 | 92 | < 50 | < 50 | < 50 | < 50 | < 50 | < 50 | < 50 | < 50 | < 50 | < 50 | < 50 | < 50 | – | < 50 | < 50
9 | O=C(c1ccc(-c2cnc3c(c2)N(Cc2cc(Cl)ccc2C(F)(F)F)CCN3)cc1)N1CCCCC1 | – | – | – | – | < 50 | < 50 | < 50 | < 50 | – | < 50 | – | – | – | – | < 50 | < 50 | < 50 | < 50
10 | COC1CCN(C(=O)c2ccc(-c3cnc4c(c3)N(Cc3cc(Cl)ccc3C(F)(F)F)CCN4)cc2)CC1 | – | – | – | – | < 50 | < 50 | < 50 | < 50 | – | < 50 | – | – | – | – | < 50 | < 50 | < 50 | < 50

Reference: ChEMBL document CHEMBL1165965, “Synthesis and structure-activity relationships of 1,2,3,4-tetrahydropyrido[2,3-b]pyrazines as potent and selective inhibitors of the anaplastic lymphoma kinase” (Bioorg Med Chem, 2010)
